Measurements: ChEMBL document CHEMBL2150868, “Bi-, tri-, and polycyclic acylphloroglucinols from Hypericum empetrifolium” (J Nat Prod, 2012)

Experiment: Antiangiogenic activity in SV-40T transfected human HMEC1 cells assessed as inhibition of cell proliferation after 72 hrs by crystal violet staining
Format: functional, cell-based
Details: HMEC-1, 72 h
In short: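 SV-40T-transfected human microvascular endothelial HMEC-1 cells kept at 37 °C, 5% CO2, humidified. Seeded 1.5 × 10^3 cells/well in endothelial growth medium with 10% FCS, allowed 24 h adhesion (crystal-violet baseline plate). Exposed to 0.1−30 or 0.2−60 μM compound (DMSO; 0.1% DMSO control) for 72 h. Crystal violet stain, A540. IC50 ± SD from three independent experiments, hexaplicates.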

| SMILES | IC50 |
| --- | --- |
| CCC(C)C(=O)c1c(O)cc2c(c1O)CCC(C)(CCC=C(C)C)O2 (centres undefined) | 21.1 µM |
| CCC(C)C(=O)c1c(O)cc(O)c2c1OC(C)(CCC=C(C)C)CC2 (centres undefined) | 13.3 µM |
| CC(C)=CCCC1(C)CCc2c(O)cc(O)c(C(=O)C(C)C)c2O1 (centres undefined) | 16.5 µM |
| CC(C)=CCCC1(C)CCc2c(cc(O)c(C(=O)C(C)C)c2O)O1 (centres undefined) | 29.6 µM |
| CC(C)C(=O)c1c(O)cc(O)c2c1O[C@]1(C)CCCC(C)(C)[C@H]1C2 (relative stereo) [EMPETRIFERDINAN A] | 24.4 µM |
| CCC(C)C(=O)c1c(O)cc(O)c2c1O[C@]1(C)CCCC(C)(C)[C@H]1C2 (relative stereo) [EMPETRIFERDINAN B] | 16.6 µM |
| CCC(C)C(=O)c1c(O)cc(O)c2c1O[C@]1(C)CC[C@@H](O)C(C)(C)[C@H]1C2 (relative stereo) [EMPETRIFERDINOL] | 29.2 µM |
| CC(C)=CCC[C@@]1(C)Oc2c(c(O)cc(O)c2C(=O)C(C)C)C[C@@H]1O (relative stereo) [EMPETRIKARINOL A] | 23.4 µM |
| CCC(C)C(=O)c1c(O)cc(O)c2c1O[C@](C)(CCC=C(C)C)[C@@H](O)C2 (relative stereo) [EMPETRIKARINOL B] | 18.4 µM |
| CCC(C)C(=O)c1c(O)cc2c3c1OC(C)(C)C1CCC(C)(CC31)O2 (centres undefined) [EMPETRIFRANZINAN C] | 9.2 µM |
| CC(C)=CCCC1(C)C=Cc2c(O)cc(O)c(C(=O)C(C)C)c2O1 (centres undefined) [EMPETRIKARINEN A] | 24.4 µM |
| CCC(C)C(=O)c1c(O)cc(O)c2c1OC(C)(CCC=C(C)C)C=C2 (centres undefined) [EMPETRIKARINEN B] | 15 µM |
| COc1cc(O)c(CC=C(C)C)c(O)c1C(=O)/C=C/c1ccc(O)cc1 [XANTHOHUMOL] | 11.4 µM |

Experiment: Antiangiogenic activity in bovine endothelial cells assessed as inhibition of cell proliferation
Format: functional, cell-based
Details: Bos taurus

| SMILES | IC50 |
| --- | --- |
| CC(C)=CCC[C@]1(C)[C@@H](CC=C(C)C)C[C@]2(CC=C(C)C)C(=O)C(CC=C(C)C)=C(O)[C@@]1(C(=O)C(C)C)C2=O | 2.1 µM |
